Data: ChEMBL document CHEMBL1152204, “Novel potent and highly selective human A(3) adenosine receptor antagonists belonging to the 4-amido-2-arylpyrazolo[3,4-c]quinoline series: molecular docking analysis and pharmacological studies” (Bioorg Med Chem, 2009)

How the values were obtained:
[1] = biological target: T1, Adenosine receptor A3 (Homo sapiens) (UniProt P0DMS8); experiment: (§1) Displacement of [125I]AB-MECA from human adenosine A3 receptor expressed in CHO cells by scintillation counting; format: cell-based; set-up: concentration or dose not given beside the values; settings: concentration not given here
T1 sequence (whole entry): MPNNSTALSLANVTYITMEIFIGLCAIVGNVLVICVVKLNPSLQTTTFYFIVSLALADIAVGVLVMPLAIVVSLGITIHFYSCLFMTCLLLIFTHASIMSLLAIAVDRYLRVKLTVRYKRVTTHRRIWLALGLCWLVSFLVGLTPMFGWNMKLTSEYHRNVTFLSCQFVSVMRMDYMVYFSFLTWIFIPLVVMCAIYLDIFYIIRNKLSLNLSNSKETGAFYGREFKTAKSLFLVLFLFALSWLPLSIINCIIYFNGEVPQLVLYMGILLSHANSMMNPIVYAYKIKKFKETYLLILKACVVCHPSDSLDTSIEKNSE
Outline: (§2)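 hA3-CHO membranes (50 µg protein) with 0.5 nM [125I]AB-MECA in 50 mM Tris-HCl, 10 mM MgCl2, 1 mM EDTA, pH 7.4; six to eight ligand concentrations; 120 min at 4 °C. Nonspecific binding: 1 µM AB-MECA. GF/B filtration. Ki by Cheng–Prusoff, means of four assays in duplicate.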

[2] = biological target: T2, Adenosine receptor A1 (Homo sapiens) (UniProt P30542); experiment: Displacement of [3H]DPCPX from human adenosine A1 receptor expressed in CHO cells at 1 uM by scintillation counting; format: cell-based
T2 sequence (whole entry): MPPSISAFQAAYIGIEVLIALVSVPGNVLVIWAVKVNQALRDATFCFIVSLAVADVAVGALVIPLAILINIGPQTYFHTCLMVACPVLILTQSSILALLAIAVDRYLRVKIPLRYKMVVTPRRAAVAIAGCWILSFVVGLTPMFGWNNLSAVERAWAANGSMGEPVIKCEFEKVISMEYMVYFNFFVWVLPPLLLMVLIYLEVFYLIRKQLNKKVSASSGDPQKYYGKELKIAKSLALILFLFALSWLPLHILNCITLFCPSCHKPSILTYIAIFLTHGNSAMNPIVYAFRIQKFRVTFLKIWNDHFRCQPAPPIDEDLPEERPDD
Outline: (§3)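 hA1-CHO membranes (50 µg protein) with 1 nM [³H]DPCPX in 50 mM Tris-HCl pH 7.4, 120 min at 25 °C; nonspecific binding with 10 µM CHA. GF/B filtration. Ki from six to eight concentrations via Cheng–Prusoff (four duplicate assays); or % inhibition at 1 µM.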

[3] = biological target: T3, Adenosine receptor A2a (Homo sapiens, UniProt P29274); experiment: Displacement of [3H]ZM241385 from human adenosine A2A receptor expressed in CHO cells at 1 uM by scintillation counting; format: cell-based
Outline: (§4)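 hA2A-CHO membranes (50 µg protein) with 1 nM [³H]ZM241385 in 50 mM Tris-HCl, 10 mM MgCl2, pH 7.4; 60 min at 4 °C; nonspecific binding with 1 µM ZM241385. GF/B filtration. Ki from six to eight concentrations via Cheng–Prusoff; or % inhibition at 1 µM.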

[4] = biological target: T4, Adenosine receptor A2b (Homo sapiens) (UniProt P29275); experiment: Antagonist activity at human adenosine A2B receptor expressed in CHO cells assessed as inhibition of NECA-induced cAMP accumulation at 1 uM; format: functional, cell-based
T4 sequence (whole entry): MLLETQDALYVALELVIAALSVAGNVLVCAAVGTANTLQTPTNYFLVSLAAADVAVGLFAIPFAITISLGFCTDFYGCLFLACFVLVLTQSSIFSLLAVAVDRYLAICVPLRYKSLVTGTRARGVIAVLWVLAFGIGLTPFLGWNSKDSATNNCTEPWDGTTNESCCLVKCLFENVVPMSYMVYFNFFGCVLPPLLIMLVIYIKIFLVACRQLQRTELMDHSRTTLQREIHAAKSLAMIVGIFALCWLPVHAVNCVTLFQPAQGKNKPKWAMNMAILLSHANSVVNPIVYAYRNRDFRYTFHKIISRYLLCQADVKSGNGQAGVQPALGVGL
Outline: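 Whole hA2B-CHO cells (1 × 10⁶/assay) in buffered saline, pH 7.4, with 2 IU/ml adenosine deaminase and Ro 20-1724; preincubated 10 min at 37 °C. Stimulated with 200 nM NECA; compound at 1 µM. Stopped with cold 6% TCA, ether-extracted; cAMP by [³H]cAMP competition protein binding; % inhibition reported.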

[5] = biological target: T5, Adenosine receptor A3 (Homo sapiens, UniProt P0DMS8); experiment: as §1; format: cell-based; outline: as §2
T5 sequence (P0DMS8 whole entry): T1 sequence (whole entry)

[6] = biological target: T6, Adenosine receptor A3 (Rattus norvegicus) (UniProt P28647); experiment: Displacement of [125I]AB-MECA from rat adenosine A3 receptor expressed in HEK293 cells at 1 uM by scintillation counting; format: cell-based
T6 sequence (whole entry): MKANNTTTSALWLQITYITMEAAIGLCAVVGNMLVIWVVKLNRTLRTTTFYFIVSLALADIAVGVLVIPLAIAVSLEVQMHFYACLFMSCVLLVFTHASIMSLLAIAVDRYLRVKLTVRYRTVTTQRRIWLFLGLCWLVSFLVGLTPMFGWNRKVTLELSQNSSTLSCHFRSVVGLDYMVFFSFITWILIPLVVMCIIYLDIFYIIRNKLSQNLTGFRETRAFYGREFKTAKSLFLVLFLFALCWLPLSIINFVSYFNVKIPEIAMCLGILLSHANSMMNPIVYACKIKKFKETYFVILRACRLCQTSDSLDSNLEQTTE
Outline: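 rA3-HEK293 membranes (10 µg protein) with 0.5 nM [125I]AB-MECA in Tris-HCl/MgCl2/EDTA buffer pH 7.4; 120 min at 25 °C; GF/B filtration and scintillation counting; percent inhibition at 1 µM test compound.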

[7] = biological target: T5, Adenosine receptor A3; experiment: Antagonist activity at human adenosine A3 receptor expressed in CHO cells assessed as inhibition of CI-IB-MECA-mediated inhibition of cAMP accumulation by competition protein binding assay; format: functional, cell-based
Outline: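 hA3-CHO cells (1 × 10⁶/assay) preincubated 10 min at 37 °C in buffered saline pH 7.4 with adenosine deaminase (2 IU/ml) and Ro 20-1724. cAMP inhibited by 100 nM Cl-IB-MECA; antagonist 1 nM–1 µM. TCA stop, ether extraction, cAMP by [³H]cAMP/adrenal binding-protein competition. IC50 as mean of four experiments.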

[8] = biological target: T7, Adenosine receptor A1 (Homo sapiens, UniProt P30542); experiment: Displacement of [3H]DPCPX from human adenosine A1 receptor expressed in CHO cells by scintillation counting; format: cell-based; outline: as §3
T7 sequence (P30542 whole entry): T2 sequence (whole entry)

[9] = biological target: T3, Adenosine receptor A2a; experiment: Displacement of [3H]ZM241385 from human adenosine A2A receptor expressed in CHO cells by scintillation counting; format: cell-based; outline: as §4

T3 sequence (P29274 whole entry): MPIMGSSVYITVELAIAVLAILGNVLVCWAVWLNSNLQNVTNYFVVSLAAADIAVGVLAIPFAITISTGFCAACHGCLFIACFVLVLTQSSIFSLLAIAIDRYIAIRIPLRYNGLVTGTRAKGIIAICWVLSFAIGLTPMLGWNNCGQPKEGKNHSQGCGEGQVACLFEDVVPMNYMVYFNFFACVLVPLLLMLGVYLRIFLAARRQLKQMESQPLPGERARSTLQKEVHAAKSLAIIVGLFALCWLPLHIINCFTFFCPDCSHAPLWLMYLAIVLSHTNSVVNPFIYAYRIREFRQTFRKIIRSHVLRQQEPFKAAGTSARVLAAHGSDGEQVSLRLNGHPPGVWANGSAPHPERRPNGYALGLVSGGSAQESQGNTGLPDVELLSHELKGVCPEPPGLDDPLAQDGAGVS

| inhibition [1] [%] | inhibition [2] [%] | inhibition [3] [%] | inhibition [4] [%] | Ki [5] [µM] | inhibition [6] [%] | IC50 [7] [µM] | Ki [8] [µM] | Ki [9] [µM] | SMILES |
| --- | --- | --- | --- | --- | --- | --- | --- | --- | --- |
| 24 | 4 | 3 | 6 | – | – | – | – | – | O=C(c1cccc(C(F)(F)F)c1)N(C(=O)c1cccc(C(F)(F)F)c1)c1nc2ccccc2c2cn(-c3ccccc3)nc12 |
| – | 26 | 1 | 1 | 0.0105 | 27 | 0.076 | – | – | O=C(Nc1nc2ccccc2c2cn(-c3ccccc3)nc12)c1cccnc1 |
| – | 6 | 1 | 38 | 0.0115 | 7 | 0.054 | – | – | Cc1ccc(C(=O)Nc2nc3ccccc3c3cn(-c4ccccc4)nc23)cc1 |
| 30 | 6 | 7 | 4 | – | – | – | – | – | Nc1nc2ccccc2c2cn(-c3cccc(C(F)(F)F)c3)nc12 |
| – | 6 | 6 | 2 | 0.065 | – | – | – | – | O=C(Nc1nc2ccccc2c2cn(-c3ccccc3)nc12)c1cnccn1 |
| – | 0 | 0 | – | – | – | – | – | – | O=C(c1ccccc1)N(C(=O)c1ccccc1)c1nc2ccccc2c2cn(-c3ccccc3)nc12 |
| – | 13 | 1 | 3 | 0.052 | – | – | – | – | O=C(Nc1nc2ccccc2c2cn(-c3cccc(C(F)(F)F)c3)nc12)c1ccccc1 |
| – | 17 | 1 | 2 | 0.0115 | 11 | 0.083 | – | – | O=C(Nc1nc2ccccc2c2cn(-c3ccc(Cl)cc3)nc12)c1ccco1 |
| – | 34 | 20 | 3 | 0.0034 | 29 | 0.021 | – | – | O=C(Nc1nc2ccccc2c2cn(-c3ccccc3)nc12)c1ccco1 |
| – | – | 26 | – | – | – | – | – | – | Cc1ccc(-n2cc3c(n2)c(NC(=O)c2ccccc2)nc2ccccc23)cc1 |
| – | 1 | 2 | 2 | 0.04 | – | – | – | – | O=C(Nc1nc2ccccc2c2cn(-c3ccccc3)nc12)c1ccsc1 |
| – | – | 10 | 5 | 0.0075 | 30 | 0.049 | 0.5 | – | Cc1ccc(C(=O)Nc2nc3ccccc3c3cn(-c4ccccc4)nc23)o1 |
| – | 10 | 1 | 3 | 0.14 | – | – | – | – | O=C(Nc1nc2ccccc2c2cn(-c3ccc(C(F)(F)F)cc3)nc12)c1ccccc1 |
| – | 45 | 1 | 6 | 0.05 | – | – | – | – | O=C(Nc1nc2ccccc2c2cn(-c3ccccc3)nc12)c1cccs1 |
| – | – | – | – | – | – | – | – | 2.86 | Cc1cccc(-n2cc3c(n2)c(NC(=O)c2ccccc2)nc2ccccc23)c1 |
| – | 4 | 2 | 3 | 0.0247 | 21 | 0.145 | – | – | O=C(Nc1nc2ccccc2c2cn(-c3ccc(Cl)cc3)nc12)c1ccncc1 |
| – | 6 | 10 | 5 | 0.48 | – | – | – | – | O=c1[nH]c2ccccc2c2cn(-c3ccc(C(F)(F)F)cc3)nc12 |
| 29 | 17 | 1 | 1 | – | – | – | – | – | O=C(c1ccc(C(F)(F)F)cc1)N(C(=O)c1ccc(C(F)(F)F)cc1)c1nc2ccccc2c2cn(-c3ccccc3)nc12 |
| – | 10 | 3 | 4 | 0.415 | – | – | – | – | O=C(Nc1nc2ccccc2c2cn(-c3ccccc3)nc12)c1ccc(C(F)(F)F)cc1 |
| – | 23 | 1 | 2 | 0.06 | – | – | – | – | O=C(Nc1nc2ccccc2c2cn(-c3ccccc3)nc12)c1cccc(C(F)(F)F)c1 |
| – | 9 | 6 | 3 | 0.21 | – | – | – | – | O=C(Nc1nc2ccccc2c2cn(-c3ccccc3)nc12)c1ccncn1 |
| – | 20 | 1 | 35 | 0.0063 | 5 | 0.026 | – | – | Cc1cccc(C(=O)Nc2nc3ccccc3c3cn(-c4ccccc4)nc23)c1 |
| – | 8 | 1 | 1 | 0.005 | 26 | 0.041 | – | – | O=C(Nc1nc2ccccc2c2cn(-c3ccccc3)nc12)c1ccncc1 |
| – | 6 | 2 | 1 | 0.945 | – | – | – | – | O=C(Nc1nc2ccccc2c2cn(-c3ccccc3)nc12)c1ncccn1 |
| – | 3 | 9 | 15 | 0.0155 | 23 | 0.107 | – | – | O=C(Nc1nc2ccccc2c2cn(-c3ccccc3)nc12)c1ccccn1 |
| – | 0 | 0 | – | 0.002 | – | – | – | – | O=C(Nc1nc2ccccc2c2cn(-c3ccccc3)nc12)c1ccccc1 |
| – | 9 | 2 | 5 | 0.05 | – | – | – | – | O=C(Nc1nc2ccccc2c2cn(-c3ccccc3)nc12)c1ccoc1 |
| – | 12 | 1 | 2 | 0.06 | – | – | – | – | O=C(Nc1nc2ccccc2c2cn(-c3ccccc3)nc12)c1cscn1 |
| 11 | 1 | 1 | 11 | – | – | – | – | – | Nc1nc2ccccc2c2cn(-c3ccc(C(F)(F)F)cc3)nc12 |
| 4 | 2 | 5 | 3 | – | – | – | – | – | O=c1[nH]c2ccccc2c2cn(-c3cccc(C(F)(F)F)c3)nc12 |
